Assay results from article PMC9064604 (RSC Advances, 2019).
Read-outs that look alike come from different tables or passages of the source.

Key:
[1] = tested on: triple negative human breast adenocarcinoma MDA-MB-231; test: Cell viability assay; type: cell-based; details: MDA-MB-231, 72 h, read-out: IC50 MDA-MB-231, dark
[2] = tested on: human colorectal adenocarcinoma HT-29; test: Cell viability assay; type: cell-based; details: read-out: IC50 HT-29, dark
[3] = tested on: human alveolar adenocarcinoma A549; test: Cell viability assay; type: cell-based; details: A549, 72 h, read-out: IC50 A549, dark
[4] = tested on: human colon adenocarcinoma Caco-2; test: Cell viability assay; type: cell-based; details: Caco-2, 72 h, read-out: IC50 Caco-2, dark
[5] = tested on: A549 cells; test: Quantification of cellular uptake by LC-MS/MS; type: cell-based, human
Summary of the method: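 A549 cells (1.2 × 10⁵/well) adhered overnight, then received 3 μM test compound. Medium was removed immediately or after 1, 3, 6, 12 or 24 h in the dark at 37 °C/5% CO₂. Cells were washed with PBS/1.5% DMSO, scraped into acetonitrile, sonicated and centrifuged. Extracts were quantified by LC-MS/MS against external standards (0.02–0.25 μM in A549 extract). Per-cell concentration assumed 1.7 pL cell volume; n = 4, mean ± SEM.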

[6] = tested on: murine melanoma B16-F10; test: Cell viability assay; type: cell-based; details: read-out: IC50 B16-F10, dark

Compound	IC50 [1] [µM]	IC50 ([2]; Homo sapiens, HT-29, 72 h) [µM]	IC50 [3] [µM]	IC50 [4] [µM]	maximum cellular concentration per cell ([5]; 3 μM, A549, assuming average cell volume of 1.7 pL and homogeneous distribution) [μM per cell]	time at which cellular uptake was optimal / plateaued ([5]; A549, 3 μM) [h]	IC50 ([6]; Mus musculus, B16-F10, 72 h) [µM]	IC50 ([2]; dark, 72 h, WST-1, mean ± SEM) [µM]	IC50 ([6]; dark, 72 h, WST-1, mean ± SEM) [µM]
Cc1cc(-c2ccccc2)c2ccc3c(-c4ccccc4)cc(C)nc3c2n1 [BC, bathocuproine]	> 100	> 100	> 100	> 100	2000	3	> 100		
c1ccc(-c2ccccn2)nc1 [bipy, 2,2′-bipyridine]	37.5 ± 0.14	> 100	> 100	> 100			> 100		
N.N.[Cl][Pt][Cl] [Cisplatin, cisplatin]								> 100	7.7 ± 0.2
